Results published in ChEMBL document CHEMBL3734720, “Synthesis of thiophene-thiosemicarbazone derivatives and evaluation of their in vitro and in vivo antitumor activities” (Eur J Med Chem, 2015).

Legend:
[1] = Antitumor activity against mouse EAT implanted in Balb/C mouse assessed as change in paw volume at 30 mg/kg, po administered on day 3 post tumor inoculation measured on day 15 by plethysmometer analysis (reference value: 166.5 +/- 6.0%); type: functional
MCF7 = assay: Antiproliferative activity against human MCF7 cells assessed as growth inhibition after 48 hrs by SRB assay; type: functional; settings: MCF7, 48 h
Summary of the method: (§1)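 Cells exposed 48 h at 37 °C, 5% CO2 to 0.25, 2.5, 25 and 250 µg/mL in DMSO/RPMI (final DMSO 0.1%); doxorubicin standard at 0.025–25 µg/mL. Plates fixed with 50% TCA before (T0) and after treatment; protein content read by sulforhodamine B at 540 nm. GI50 (µM) from nonlinear regression of concentration–response curves; triplicate.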

Mus musculus [2] = assay: Acute toxicity in Balb/C mouse assessed as adhesion of organs at 600 mg/kg, po; type: organism-based; settings: in vivo
Summary of the method: (§2)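 Fixed dose procedure following OECD guideline; Balb/C mice (20-35 g) fasted 16 h, groups of 5 given single oral doses stepwise at 600, 400 and 200 mgKg-1; survival and clinical signs of pain, suffering and impending death recorded per OECD guidance.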

[3] = Antitumor activity against mouse EAT implanted in Balb/C mouse assessed as change in paw volume at 100 mg/kg, po administered on day 3 post tumor inoculation measured on day 9 by plethysmometer analysis (reference value: 95.5 +/- 5.2%); type: functional
[4] = Antiproliferative activity against human PC3 cells assessed as growth inhibition after 48 hrs by SRB assay; type: functional; settings: PC-3, 48 h; summary of the method: as §1
[5] = Antitumor activity against mouse EAT implanted in Balb/C mouse assessed as change in paw volume at 300 mg/kg, po administered on day 3 post tumor inoculation measured on day 9 by plethysmometer analysis (reference value: 95.5 +/- 5.2%); type: functional
[6] = Acute toxicity in Balb/C mouse assessed as survival rate at 400 mg/kg, po; type: organism-based; settings: in vivo; summary of the method: as §2
[7] = Antitumor activity against mouse EAT implanted in Balb/C mouse assessed as change in paw volume at 100 mg/kg, po administered on day 3 post tumor inoculation measured on day 3 by plethysmometer analysis (reference value: 40.2 +/- 7.0%); type: functional
[8] = Antiproliferative activity against human NCI-ADR-RES cells assessed as growth inhibition after 48 hrs by SRB assay; type: functional; summary of the method: as §1
[9] = Antiproliferative activity against human UACC62 cells assessed as growth inhibition after 48 hrs by SRB assay; type: functional; settings: UACC-62, 48 h; summary of the method: as §1
[10] = Antitumor activity against mouse EAT implanted in Balb/C mouse assessed as change in paw volume at 100 mg/kg, po administered on day 3 post tumor inoculation measured on day 6 by plethysmometer analysis (reference value: 86.1 +/- 5.7%); type: functional
786-0 [11] = assay: Cytotoxicity against human 786-0 cells assessed as compound concentration required to cause 50% cell death after 24 hrs by SRB assay; type: functional; settings: 786-0, 24 h, read-out: LC50 (the source's name)
Summary of the method: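 786-0 cells exposed 24 h to 25, 50, 100 and 200 µM; growth measured by sulforhodamine B staining of TCA-fixed cells (540 nm) with time-zero plate; LC50 (50% cell death) and TGI derived by non-linear regression.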

[12] = Antitumor activity against mouse EAT implanted in Balb/C mouse assessed as change in paw volume at 300 mg/kg, po administered on day 3 post tumor inoculation measured on day 15 by plethysmometer analysis (reference value: 166.5 +/- 6.0%); type: functional
[13] = Antitumor activity against mouse EAT implanted in Balb/C mouse assessed as change in paw volume at 100 mg/kg, po administered on day 3 post tumor inoculation measured on day 12 by plethysmometer analysis (reference value: 125.5 +/- 7.5%); type: functional
786-0 [14] = assay: Induction of cell death in human 786-0 cells assessed as phosphatidylserine externalization at 50 uM after 18 hrs by annexin V/7-amino-actinomycin D double staining based flow cytometric analysis (reference value: 7.2 +/- 1.4%); type: functional
786-0 [15] = assay: Cell cycle arrest in human 786-0 cells assessed as accumulation at Sub G1 phase at 25 uM after 24 hrs by propidium iodide based flow cytometric analysis (reference value: 3.0 +/- 0.7%); type: functional
[16] = Antitumor activity against mouse EAT implanted in Balb/C mouse assessed as change in paw volume at 300 mg/kg, po administered on day 3 post tumor inoculation measured on day 12 by plethysmometer analysis (reference value: 125.5 +/- 7.5%); type: functional
Mus musculus [17] = assay: Acute toxicity in Balb/C mouse assessed as pain, suffering and impending death at 200 to 400 mg/kg, po; type: organism-based; settings: in vivo; summary of the method: as §2
[18] = Antitumor activity against mouse EAT implanted in Balb/C mouse assessed as change in paw volume at 30 mg/kg, po administered on day 3 post tumor inoculation measured on day 6 by plethysmometer analysis (reference value: 86.1 +/- 5.7%); type: functional
[19] = Antiproliferative activity against human HaCaT cells assessed as growth inhibition after 48 hrs by SRB assay; type: cell-based; summary of the method: as §1
[20] = Antitumor activity against mouse EAT implanted in Balb/C mouse assessed as change in paw volume at 30 mg/kg, po administered on day 3 post tumor inoculation measured on day 12 by plethysmometer analysis (reference value: 125.5 +/- 7.5%); type: functional
[21] = Antitumor activity against mouse EAT implanted in Balb/C mouse assessed as change in paw volume at 300 mg/kg, po administered on day 3 post tumor inoculation measured on day 3 by plethysmometer analysis (reference value: 40.2 +/- 7.0%); type: functional
786-0 [22] = assay: Cell cycle arrest in human 786-0 cells assessed as reduction in G1 phase at 25 uM after 24 hrs by propidium iodide based flow cytometric analysis (reference value: 46.7 +/- 0.8%); type: functional; parameters: scale not given: the % may be the effect or the level left
786-0 [23] = assay: Cell cycle arrest in human 786-0 cells assessed as accumulation at S phase at 25 uM after 24 hrs by propidium iodide based flow cytometric analysis (reference value: 14.6 +/- 1.3%); type: functional
786-0 [24] = assay: Cytotoxicity against human 786-0 cells assessed as compound concentration required to inhibit total growth after 24 hrs by SRB assay; type: functional; settings: 786-0, 24 h
Summary of the method: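 786-0 cells treated 24 h with 25, 50, 100 and 200 µM; growth measured by sulforhodamine B staining. Concentration giving total growth inhibition (TGI) calculated from the concentration–response data.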

HT-29 = assay: Antiproliferative activity against human HT-29 cells assessed as growth inhibition after 48 hrs by SRB assay; type: functional; settings: HT-29, 48 h; summary of the method: as §1
786-0 [25] = assay: Induction of cell death in human 786-0 cells assessed as phosphatidylserine externalization at 50 uM after 24 hrs by annexin V/7-amino-actinomycin D double staining based flow cytometric analysis (reference value: 3.8 +/- 0.5%); type: functional
[26] = Antitumor activity against mouse EAT implanted in Balb/C mouse assessed as change in paw volume at 300 mg/kg, po administered on day 3 post tumor inoculation measured on day 6 by plethysmometer analysis (reference value: 86.1 +/- 5.7%); type: functional
786-0 [27] = assay: Antiproliferative activity against human 786-0 cells assessed as growth inhibition after 48 hrs by SRB assay; type: functional; settings: 786-0, 48 h; summary of the method: as §1

Which results are given for `S=C(N/N=C/c1cccs1)Nc1ccc(Br)cc1`?
Activity [1]: 82%; GI50 (MCF7): < 0.74 µM; Activity (Mus musculus [2]): Toxic; Activity [3]: 73.7%; GI50 [4]: 79.4 µM; Activity [5]: 72.8%; survival [6]: 100%; Activity [7]: 33.4%; GI50 [8]: 1.7 µM; GI50 [9]: 71.1 µM; Activity [10]: 78.1%; CC50 (786-0 [11]): 91.8 µM; Activity [12]: 106%; Activity [13]: 75.8%; Activity (786-0 [14]): 15.5%; Activity (786-0 [15]): 5.4%; Activity [16]: 64%; Activity (Mus musculus [17]): Non-toxic; Activity [18]: 60.6%; GI50 at 48 h [19]: 0.8 µM; Activity [20]: 36.3%; Activity [21]: 39.4%; Activity (786-0 [22]): 44.9%; Activity (786-0 [23]): 13.9%; TGI (786-0 [24]): 28 µM; GI50 (HT-29): 17.7 µM; Activity (786-0 [25]): 21.9%; Activity [26]: 75.1%; GI50 (786-0 [27]): 4.5 µM
